How the values were obtained:
Rattus norvegicus [1] = species on record: Rattus norvegicus; assay: Biodistribution of [11C]-CGP- 12388 (10 minutes post injection) in lung of male wistar rats; assay type: ADME, organism-based; conditions: in vivo
How it was run: (§1)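 Male Wistar rats (200 ± 20 g) under pentobarbital anesthesia (60 mg/kg ip) got iv saline (controls, n = 4) or 500 μg (±)-propranolol (blocking, n = 4) <1 min before the tracer. Tracer dose was 1 MBq (30 pmol) in 0.3 mL. Rats were killed by heart extirpation at 10 min and tissues counted. Plasma was spun 3 min at 1000g. Uptake is given as DAR, mean ± SD.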

[2] = Partition coefficient (logP); assay type: physicochemical; conditions: octanol/water
How it was run: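 50-100 μCi of tracer in 0.1 M phosphate buffer pH 7.4 (5 mL) plus n-octanol (5 mL). Shaken vigorously for 30 min at 37 °C, five mixtures. 100 μL of each layer gamma-counted. log P from the octanol/water count ratio, n = 5. A calculated value was also obtained with Pallas 1.2.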

Rattus norvegicus [3] = species on record: Rattus norvegicus; assay: Biodistribution of [11C]-CGP- 12388 (10 minutes post injection) in heart of male wistar rats; assay type: ADME, organism-based; conditions: in vivo; how it was run: as §1

DAR (Rattus norvegicus [1]): 2.3 | logP [2]: -0.5 | DAR (Rattus norvegicus [3]): 0.94
SMILES: [3H]c1cc([3H])c2c(c1OCC(O)CNC(C)(C)C)=NC(=O)N=2 (stereo not drawn)
